# From ChEMBL document CHEMBL1151774, “Synthesis and biological evaluation of new N-linked 5-triazolylmethyl oxazolidinones” (Eur J Med Chem, 2008)
# Assays:
# [1] = tested on: Staphylococcus aureus; assay: Antimicrobial activity against Staphylococcus aureus ATCC 29213 after 16 to 18 hrs by agar dilution method; assay type: functional
# [2] = tested on: Staphylococcus aureus; assay: Antimicrobial activity against methicillin-susceptible Staphylococcus aureus after 16 to 18 hrs by agar dilution method; assay type: functional
# [3] = tested on: Staphylococcus aureus; assay: Antimicrobial activity against methicillin-resistant Staphylococcus aureus after 16 to 18 hrs by agar dilution method; assay type: functional
# [4] = tested on: Enterococcus faecalis; assay: Antimicrobial activity against Enterococcus faecalis after 16 to 18 hrs by agar dilution method; assay type: functional
# [5] = tested on: Streptococcus pneumoniae; assay: Antimicrobial activity against sStreptococcus pneumoniae after 16 to 18 hrs by agar dilution method; assay type: functional
# [6] = AUC (0 to infinity) in Sprague-Dawley rat at 10 mg/kg, po; assay type: ADME, organism-based, Plasma; set-up: time infinity, dose 10 mg/kg, route oral; conditions: Sprague-Dawley, plasma
# Procedure, shortened: (§1)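 Single dose given orally (10 or 50 mg/kg) or intravenously (10 mg/kg). Serial 300 µL blood samples were taken from the retrobulbar vein. Plasma was quantified by LC-MS. Parameters came from mean plasma concentration by non-compartmental analysis. F is absolute oral bioavailability, assuming linear pharmacokinetics.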
# [7] = AUC (0 to infinity) in Sprague-Dawley rat at 10 mg/kg, iv; assay type: ADME, organism-based; set-up: time infinity, dose 10 mg/kg, route intravenous; conditions: plasma; procedure, shortened: as §1
# [8] = Elimination half life in Sprague-Dawley rat at 10 mg/kg, iv; assay type: ADME, organism-based; set-up: dose 10 mg/kg, route intravenous; conditions: in vivo, read-out: beta t1/2 (converted); procedure, shortened: as §1
# [9] = Oral bioavailability in Sprague-Dawley rat at 10 mg/kg; assay type: ADME, organism-based; conditions: in vivo; procedure, shortened: as §1
# [10] = Cmax in Sprague-Dawley rat at 10 mg/kg, po; assay type: ADME, organism-based; set-up: dose 10 mg/kg, route oral; conditions: in vivo; procedure, shortened: as §1
# [11] = Elimination half life in Sprague-Dawley rat at 10 mg/kg, po; assay type: ADME, organism-based; set-up: dose 10 mg/kg, route oral; conditions: in vivo, read-out: beta t1/2 (converted); procedure, shortened: as §1
# [12] = Clearance in Sprague-Dawley rat at 10 mg/kg, iv; assay type: ADME, organism-based; set-up: dose 10 mg/kg, route intravenous; conditions: in vivo; procedure, shortened: as §1
# [13] = Cmax in Sprague-Dawley rat at 50 mg/kg, po; assay type: ADME, organism-based; set-up: dose 50 mg/kg, route oral; conditions: in vivo; procedure, shortened: as §1
# [14] = Tmax in Sprague-Dawley rat at 50 mg/kg, po; assay type: ADME, organism-based; set-up: dose 50 mg/kg, route oral; conditions: in vivo; procedure, shortened: as §1
# [15] = Clearance in Sprague-Dawley rat at 50 mg/kg, po; assay type: ADME, organism-based; set-up: dose 50 mg/kg, route oral; conditions: in vivo; procedure, shortened: as §1
# [16] = tested on: Staphylococcus aureus; assay: Antimicrobial activity against methicillin-resistant Staphylococcus aureus 05-2 infected in po dosed KunMing SPF mouse; assay type: functional
# Procedure, shortened: (§2)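 Mice given a lethal systemic infection by intraperitoneal injection of the MLD inoculum of MRSA 05-2. Compound dosed orally or by i.v. injection in 0.9% NaCl immediately and 4 h post-infection. ED50 (dose curing 50% of infected mice) calculated by the Bliss method on day 7 post-infection, with 95% confidence ranges.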
# [17] = Elimination half life in Sprague-Dawley rat at 50 mg/kg, po; assay type: ADME, organism-based; set-up: dose 50 mg/kg, route oral; conditions: in vivo, read-out: beta t1/2 (converted); procedure, shortened: as §1
# [18] = AUC (0 to infinity) in Sprague-Dawley rat at 50 mg/kg, po; assay type: ADME, organism-based, Plasma; set-up: time infinity, dose 50 mg/kg, route oral; conditions: Sprague-Dawley, plasma; procedure, shortened: as §1
# [19] = Clearance in Sprague-Dawley rat at 10 mg/kg, po; assay type: ADME, organism-based; set-up: dose 10 mg/kg, route oral; conditions: in vivo; procedure, shortened: as §1
# [20] = tested on: Staphylococcus aureus; assay: Antimicrobial activity against methicillin-resistant Staphylococcus aureus 05-2 infected in iv dosed KunMing SPF mouse; assay type: functional; procedure, shortened: as §2
# [21] = Tmax in Sprague-Dawley rat at 10 mg/kg, po; assay type: ADME, organism-based; set-up: dose 10 mg/kg, route oral; conditions: in vivo; procedure, shortened: as §1
compound,measurement,setting,value
O=Cc1cccc(CN2CCN(c3ccc(N4C[C@H](Cn5ccnn5)OC4=O)cc3F)CC2)c1,MIC,[1],0.25 µg/mL
same,MIC,[2],0.5 µg/mL
same,MIC,[3],0.125 µg/mL
same,MIC,[4],1 µg/mL
same,MIC,[5],1 µg/mL
O=C1O[C@@H](Cn2ccnn2)CN1c1ccc(N2CCN(Cc3ccncc3)CC2)c(F)c1,MIC,[1],0.5 µg/mL
same,MIC,[2],0.5 µg/mL
same,MIC,[3],1 µg/mL
same,MIC,[4],2 µg/mL
same,MIC,[5],1 µg/mL
O=C1O[C@@H](Cn2ccnn2)CN1c1ccc(N2CCN(Cc3ccccc3[N+](=O)[O-])CC2)c(F)c1,MIC,[1],0.125 µg/mL
same,MIC,[2],0.125 µg/mL
same,MIC,[3],1 µg/mL
same,MIC,[4],> 2 µg/mL
same,MIC,[5],1 µg/mL
Nc1ccccc1CN1CCN(c2ccc(N3C[C@H](Cn4ccnn4)OC3=O)cc2F)CC1,MIC,[1],0.125 µg/mL
same,MIC,[2],0.125 µg/mL
same,MIC,[3],0.5 µg/mL
same,MIC,[4],1 µg/mL
same,MIC,[5],0.5 µg/mL
O=C1O[C@@H](Cn2ccnn2)CN1c1ccc(N2CCN(Cc3cccc([N+](=O)[O-])c3)CC2)c(F)c1,MIC,[1],0.03 µg/mL
same,AUC(0-inf),[6],16100 ng·h/mL
same,AUC(0-inf),[7],26200 ng·h/mL
same,half-life,[8],2.95 h
same,bioavailability,[9],61.5%
same,Cmax,[10],3240 ng/mL
same,half-life,[11],2.36 h
same,clearance,[12],6.98 mL/min/kg
same,MIC,[2],0.06 µg/mL
same,Cmax,[13],10800 ng/mL
same,Tmax,[14],2.3 h
same,CL/F,[15],11.3 mL/min/kg
same,ED50,[16],7.87 mg/kg
same,MIC,[3],0.5 µg/mL
same,half-life,[17],5.34 h
same,MIC,[4],0.5 µg/mL
same,AUC(0-inf),[18],74500 ng·h/mL
same,CL/F,[19],11.7 mL/min/kg
same,ED50,[20],11.2 mg/kg
same,MIC,[5],0.5 µg/mL
same,Tmax,[21],1.4 h
Nc1ccc(CN2CCN(c3ccc(N4C[C@H](Cn5ccnn5)OC4=O)cc3F)CC2)cc1,MIC,[1],0.125 µg/mL
same,AUC(0-inf),[6],3100 ng·h/mL
same,AUC(0-inf),[7],7080 ng·h/mL
same,half-life,[8],3.52 h
same,bioavailability,[9],43.8%
same,Cmax,[10],1200 ng/mL
same,half-life,[11],3.4 h
same,clearance,[12],23.9 mL/min/kg
same,MIC,[2],0.06 µg/mL
same,Cmax,[13],2320 ng/mL
same,Tmax,[14],1 h
same,CL/F,[15],49 mL/min/kg
same,ED50,[16],14.5 mg/kg
same,MIC,[3],0.5 µg/mL
same,half-life,[17],4.67 h
same,MIC,[4],0.25 µg/mL
same,AUC(0-inf),[18],18100 ng·h/mL
same,CL/F,[19],54.4 mL/min/kg
same,ED50,[20],6.73 mg/kg
same,MIC,[5],0.5 µg/mL
same,Tmax,[21],0.75 h
O=C1O[C@@H](Cn2ccnn2)CN1c1ccc(N2CCN(Cc3ccccn3)CC2)c(F)c1,MIC,[1],0.125 µg/mL
same,MIC,[2],0.125 µg/mL
same,MIC,[3],0.5 µg/mL
same,MIC,[4],0.5 µg/mL
same,MIC,[5],0.5 µg/mL
O=C1O[C@@H](Cn2ccnn2)CN1c1ccc(N2CCN(Cc3ccc([N+](=O)[O-])cc3)CC2)c(F)c1,MIC,[1],0.5 µg/mL
same,MIC,[2],0.5 µg/mL
same,MIC,[3],> 8 µg/mL
same,MIC,[4],8 µg/mL
same,MIC,[5],4 µg/mL
O=C1O[C@@H](Cn2ccnn2)CN1c1ccc(N2CCN(Cc3ccc(Br)s3)CC2)c(F)c1,MIC,[1],0.06 µg/mL
same,MIC,[2],0.06 µg/mL
same,MIC,[3],0.5 µg/mL
same,MIC,[4],1 µg/mL
same,MIC,[5],0.5 µg/mL
Cc1ccc(CN2CCN(c3ccc(N4C[C@H](Cn5ccnn5)OC4=O)cc3F)CC2)s1,MIC,[1],0.125 µg/mL
same,MIC,[2],0.06 µg/mL
same,MIC,[3],4 µg/mL
same,MIC,[4],4 µg/mL
same,MIC,[5],2 µg/mL
O=C1O[C@@H](Cn2ccnn2)CN1c1ccc(N2CCN(Cc3ccc(Cl)o3)CC2)c(F)c1,MIC,[1],0.125 µg/mL
same,MIC,[2],0.125 µg/mL
same,MIC,[3],1 µg/mL
same,MIC,[4],2 µg/mL
same,MIC,[5],1 µg/mL
